Sampled rows, rich in hits. Any-hit rate of the full collection: about 5.9%.
Pf Dd2 growth – inhibitors of Plasmodium falciparum Dd2 growth | AID 1159554 | activity change, % at 10 µM | P. falciparum Dd2 growth, SYBR Green, 72 h; active compounds read low | 94,000 tested, 2.3% active; in the data active = activity change below about -80%; inconclusive = no clear call, values can overlap the other calls
IDH1 R132H inh – inhibitors of human IDH1 R132H; O75874; IDH1 R132H reductase, diaphorase/resazurin fluorescence, 60 min; inhibition, % at 10 µM; 70,000 tested, 0.18% active; in the data active = inhibition above about 34%; inconclusive = no clear call, values can overlap the other calls; inactive = below about 11%
Target sequence (O75874 whole entry R132H): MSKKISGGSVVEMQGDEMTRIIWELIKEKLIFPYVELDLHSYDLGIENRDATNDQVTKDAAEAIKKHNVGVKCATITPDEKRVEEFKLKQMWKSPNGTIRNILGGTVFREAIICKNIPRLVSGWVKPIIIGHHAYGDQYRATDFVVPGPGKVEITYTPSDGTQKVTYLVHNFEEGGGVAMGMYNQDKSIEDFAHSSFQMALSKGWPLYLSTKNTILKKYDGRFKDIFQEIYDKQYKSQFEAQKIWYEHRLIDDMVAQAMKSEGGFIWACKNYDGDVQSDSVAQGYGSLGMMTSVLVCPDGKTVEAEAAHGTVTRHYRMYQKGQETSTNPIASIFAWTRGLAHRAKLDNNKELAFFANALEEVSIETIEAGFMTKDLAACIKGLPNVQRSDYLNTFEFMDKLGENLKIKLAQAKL
T cruzi growth-1 – blocks T. cruzi growth in NIH3T3 culture. T. cruzi beta-gal in NIH3T3, GalScreen luminescence, 90 h. inhibition, % at 8.34 µM. 77,000 tested, 5.9% active;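 active = mean inhibition above about 93%, with at least 55% of replicates each passing it, limit read from the data, passing the limit was not always enough; inconclusive = only one of those two conditions holds; inactive = neither condition holds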
GASC1 inh – inhibitors of human demethylase GASC-1 KDM4C | GST-KDM4C 2-372, H3K9me3 peptide, LANCE TR-FRET | 96,000 tested, 0.15% active | AID 720574 | Q9H3R0 | inhibition, % at 12.5 µM;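 active = mean replicate inhibition above about 25%, with at least 55% of replicates also reaching it, limit read from the data, passing the limit was not always enough; inconclusive = only one of those two conditions met; inactive = neither condition met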
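Material: GST-tagged GASC-1 (JMJD2C) catalytic fragment, aa 2-372. Input: enzyme final amount 10 nM. Medium: HEPES buffer, pH 7.5, plus ascorbate. Reagent: H3K9me3 peptide substrate, Fe(II), 2-oxoglutarate. Doses: single dose. Times: reaction 30 min RT, detection step 1 h RT. Measured by: LANCE TR-FRET. Evaluation: Fall in 671/618 emission ratio as inhibition.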
T cruzi growth-2 – blocks T. cruzi growth in NIH3T3 host cells; shares compounds with T cruzi growth-1; inhibition, % at 8.35 µM; 5,600 tested, 72% active; AID 651739; T. cruzi beta-gal in NIH3T3, GalScreen luminescence, 90 h;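 active = mean replicate inhibition above about 95% and at least 55% of replicates individually reaching it, limit read from the data; inconclusive = only one of the two criteria is met; inactive = neither criterion is met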
T cruzi growth-3 – Trypanosoma cruzi proliferation inhibition. shares compounds with T cruzi growth-1. T. cruzi beta-gal in NIH3T3, GalScreen luminescence, 90 h. inhibition, % at 2.09 µM. 5,600 tested, 21% active. AID 651740;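 active = mean inhibition above about 95%, with at least 55% of replicates also reaching it, limit read from the data; inconclusive = meets just one of the two conditions; inactive = meets neither condition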
NIH3T3 tox – cytotoxicity in mouse NIH/3T3 fibroblasts; 5,600 tested, 14% active; shares compounds with T cruzi growth-1; cytotoxicity (signal decrease), % at 8.35 µM; NIH/3T3 viability, CellTiter-Glo ATP luminescence, 90 h;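 active = mean signal decrease across replicates above about 35% based on untreated-well scatter, with enough replicates individually passing, limit read from the data; inconclusive = no rule stated though some were filed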
NIH3T3 tox 2 – kills mouse NIH/3T3 fibroblasts | inhibition, % at 24.9 µM | NIH/3T3 viability, CellTiter-Glo ATP luminescence, 90 h | shares compounds with T cruzi growth-1 | 5,600 tested, 56% active;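 active = mean loss of cell viability signal at or above a set limit, and enough replicates individually reaching it; inconclusive = meets only the mean limit or only the replicate share; inactive = meets neither condition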
Numbers stand for hits; 0 = inactive; ? = inconclusive; - = no result given.

SMILES	Pf Dd2 growth	IDH1 R132H inh	T cruzi growth-1	GASC1 inh	T cruzi growth-2	T cruzi growth-3	NIH3T3 tox	NIH3T3 tox 2
N#Cc1ccc(-c2ccc([C@H]3[C@H](CO)N4CCCCN(S(=O)(=O)c5ccccc5)C[C@@H]34)cc2)cc1	0	-	116.2	0	108.4	0	51.2	88.1
O=C(c1ccccc1)N1CC[C@H]2[C@H](CO)Nc3ccc(-c4ccccc4F)cc3[C@H]21	0	-	108	0	98	0	0	0
CC(=O)N(C)C[C@@H]1Oc2cc(C#CC(C)C)ccc2S(=O)(=O)N([C@@H](C)CO)C[C@@H]1C	0	0	0	0	-	-	-	-
COc1ccc(CN(C)C[C@@H]2OCCCC[C@@H](C)Oc3ccc(NC(=O)Nc4ccc5c(c4)OCO5)cc3C(=O)N([C@@H](C)CO)C[C@@H]2C)cc1	0	0	?	0	108	98	0	53
CCCN(C)C[C@H]1OCCCC[C@H](C)Oc2ccc(NC(=O)Nc3ccc4c(c3)OCO4)cc2C(=O)N([C@@H](C)CO)C[C@@H]1C	-	-	0	0	-	-	-	-
C[C@@H]1CN([C@@H](C)CO)S(=O)(=O)c2ccc(C#CCN(C)C)cc2O[C@H]1CN(C)C(=O)C1CCC1	0	-	103.8	0	108.0	98.9	0	0
CCCC#Cc1ccc([C@@H]2[C@@H](C#N)N(C(=O)C3CCCCC3)[C@H]2CO)cc1	0	-	96	0	0	106	0	53
CN1CCN(C(=O)[C@@H]2[C@@H](CO)[C@@H]3Cn4c(cccc4=O)[C@@H]3N2Cc2cc(F)ccc2F)CC1	0	-	0	0	-	-	-	-
COc1cccc(C#Cc2ccc([C@@H]3[C@@H](C#N)N(C(=O)c4ccccn4)[C@@H]3CO)cc2)c1	0	-	107.9	0	107.9	0	0	0
COc1ccc(S(=O)(=O)Nc2ccc3c(c2)C(=O)N([C@H](C)CO)C[C@H](C)[C@@H](CN(C)S(=O)(=O)c2cccs2)OCCCC[C@H](C)O3)cc1	0	-	0	0	-	-	-	-
COc1ccc(NC(=O)N(C)C[C@@H]2Oc3cc(-c4ccc(C)cc4)ccc3S(=O)(=O)N([C@H](C)CO)C[C@H]2C)cc1	-89.2	0	108.0	0	105.5	0	0	25.6
OC[C@@H]1[C@H](c2ccc(-c3ccc(F)cc3)cc2)[C@@H]2CN(Cc3cccnc3)CCCCN12	0	-	123	0	106	0	0	95
C[C@@H]1CN([C@H](C)CO)C(=O)Cc2cc(NC(=O)CCCCCC(=O)Nc3ccccc3N)ccc2O[C@H]1CN(C)S(=O)(=O)c1ccc(Cl)cc1	0	0	0	0	-	-	-	-
C[C@H](CO)N1C[C@H](C)[C@@H](CN(C)Cc2ccc(C(=O)Nc3ccccc3N)cc2)Oc2ccc(NC(=O)Nc3ccc(F)cc3)cc2C1=O	?	-	0	0	-	-	-	-
Cc1noc(C)c1S(=O)(=O)N(C)C[C@@H]1OCCCC[C@H](C)Oc2ccc(NS(=O)(=O)c3ccc(Cl)cc3)cc2C(=O)N([C@H](C)CO)C[C@@H]1C	0	0	98	0	106	0	0	0
C[C@H](CO)N1C[C@H](C)[C@@H](CN(C)Cc2ccc(C(=O)O)cc2)OCCCC[C@H](C)Oc2ccc(NS(=O)(=O)c3ccccc3)cc2C1=O	0	0	0	0	-	-	-	-
C[C@@H]1CN([C@H](C)CO)C(=O)c2cccc(NC(=O)Nc3ccccc3)c2O[C@@H]1CN(C)Cc1ccc(C(=O)O)cc1	0	-	-	0	-	-	-	-
C[C@@H]1CN([C@H](C)CO)C(=O)c2c(c3ccccc3n2C)-c2ccccc2CO[C@@H]1CN(C)S(=O)(=O)c1ccc([N+](=O)[O-])cc1	0	-	-	0	-	-	-	-
C[C@@H]1CN([C@@H](C)CO)S(=O)(=O)c2ccc(C#CCN(C)C)cc2O[C@@H]1CN(C)C(=O)C1CCC1	0	-	0	0	-	-	-	-
COc1ccc2c3c([nH]c2c1)[C@H](CO)N(C)CC31CCN(C(=O)C2CC2)CC1	0	-	-	0	-	-	-	-
COc1ccc(NC(=O)N2CC(=O)N3[C@H](C2)[C@H](c2ccc(C#CCC4CCCC4)cc2)[C@@H]3CO)cc1	0	-	-	0	-	-	-	-
CN(C)CC(=O)N1CCCCN2[C@H](CO)[C@@H](c3ccc(-c4cccnc4)cc3)[C@@H]2C1	0	-	101	0	0	0	0	0
COc1ccccc1-c1ccccc1[C@@H]1[C@H](C#N)N(C(=O)CN(C)C)[C@H]1CO	0	-	-	0	-	-	-	-
CCCNC(=O)[C@@H]1[C@@H](CO)[C@@H]2Cn3c(ccc(-c4cccc(F)c4)c3=O)[C@H]1N2C(=O)c1ccccn1	0	-	103.1	0	?	0	0	0
C[C@H](CO)N1C[C@H](C)[C@@H](CN(C)Cc2ccc(C(F)(F)F)cc2)OCCCC[C@H](C)Oc2ccc(NC(=O)CCCN(C)C)cc2C1=O	0	-	0	0	-	-	-	-
SMILES	Pf Dd2 growth	IDH1 R132H inh	T cruzi growth-1	GASC1 inh	T cruzi growth-2	T cruzi growth-3	NIH3T3 tox	NIH3T3 tox 2
COc1ccc2c3c(n(C)c2c1)[C@H](CO)N(CC1CC1)CC31CN(C(=O)CN2CCOCC2)C1	0	-	-	-	-	-	-	-
C[C@@H]1CCCCO[C@H](CN(C)S(=O)(=O)c2ccc(F)cc2)[C@@H](C)CN([C@@H](C)CO)C(=O)c2cc(NC(=O)C3CCCCC3)ccc2O1	0	0	0	0	-	-	-	-
COc1ccc(C#Cc2cnc3c(c2)C(=O)N([C@@H](C)CO)C[C@@H](C)[C@@H](CN(C)C(=O)Nc2cccc(OC)c2)O3)cc1	0	-	?	0	108.8	0	0	0
C[C@H]1CN([C@@H](C)CO)S(=O)(=O)c2ccc(-c3ccccc3F)cc2O[C@@H]1CN(C)Cc1cccnc1	0	0	105	0	107	104	36	100
CCCN(C)C[C@@H]1OCCCC[C@@H](C)Oc2ccc(NC(=O)Nc3cccc4ccccc34)cc2C(=O)N([C@H](C)CO)C[C@@H]1C	?	0	0	0	-	-	-	-
Cc1ccc(S(=O)(=O)N2C[C@H](O)COC[C@H]3O[C@@H](CC(=O)N[C@@H]4CCN(Cc5ccccc5)C4)CC[C@@H]32)cc1	0	-	97.9	0	0	0	0	0
C[C@@H]1CN([C@@H](C)CO)C(=O)c2cccc(NC(=O)c3nc4ccccc4s3)c2O[C@H]1CN(C)CC1CC1	0	0	0	0	-	-	-	-
COc1cccc(C(=O)Nc2ccc3c(c2)C(=O)N(C)C[C@@H](OC)[C@H](C)CN(CCc2ccccc2)[C@@H](C)CO3)c1	0	0	92	0	108	0	0	0
COc1ccc2c3c([nH]c2c1)[C@H](CO)N(CC1CC1)CC31CN(C(=O)c2ccccc2)C1	-83	-	-	0	-	-	-	-
CCCC#Cc1cnc2c(c1)C(=O)N([C@H](C)CO)C[C@@H](C)[C@H](CN(C)Cc1cccnc1)O2	0	0	0	0	-	-	-	-
CCC(=O)N1CC2(C1)CN(Cc1ccc(Cl)cc1)[C@H](CO)c1[nH]c3cc(OC)ccc3c12	?	-	-	0	-	-	-	-

Screening data (PubChem BioAssay)
